The source made the active and inactive calls.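 The calls were made as follows, unless noted: active = a full or partial loss of lipid-probe fluorescence in the fish gall bladder, intestine or both, judged by eye; inactive = no fluorescence loss, or compound toxic to the fish.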

Assay [1] can be described thus: inhibitors of TNFa-induced NFkB p65 translocation, primary screen, imaging, HUVEC, MLSMR starter and 10KST1 sets (AID 438;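 active = inhibition above 20% together with a positive visual image hit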;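 also: compound added about 3h40 before a 20 min TNFalpha stimulation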;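 as to inhibition: signal is the nuclear over cytoplasmic p65 intensity ratio per well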). To be noted: HUVEC TNFa-induced p65 nuclear translocation; cell count: measured here: nuclei count (cytotoxicity indicator), at 2.08 µM; inhibition: at 2 µM, stronger effect = higher value, 0% TNFa-plus-vehicle, 100% no-TNFa wells.
A short description of assay [2]: endothelial E-selectin expression blockers – imaging, HUVEC, immunofluorescence, MLSMR starter and 10KST1 sets, primary screen (AID 487;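 active = visually confirmed hit in the image check and inhibition above 20%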;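 as to inhibition: signal is fraction of cell area covered by stained E-selectin grains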;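 as to nuclei count: 100% = median nuclei count of all wells on the same plate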). To be noted: HUVEC TNFalpha-induced E-selectin immunofluorescence imaging, at 2 µM; inhibition: stronger effect = higher value; nuclei count: measured here: cell number, toxicity.
Assay [3] in a line: Primary imaging screen for DUSP6 inhibitors that restore phospho-Erk in transfected HeLa cells, chemical complementation (AID 609;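 active = compounds giving at least 50% inhibition in the cell-based MKP-3 phosphatase rescue imaging test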;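 as to inhibition: phospho-Erk level distribution per well compared with pooled transfected vehicle control wells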). To be noted: HeLa MKP-3 transfected, phospho-Erk imaging KS statistic, at 10 µM, cells stimulated with TPA for 15 min.
Assay [4] concerns the target Dual specificity protein phosphatase 6 (Homo sapiens) (UniProt Q16828). Described as above. To be noted: HeLa MKP-3 transfected, phospho-Erk imaging KS statistic; at 10 µM; stronger effect = higher value; cells stimulated with TPA for 15 min.
For assay [5], the target named is Voltage-gated potassium channel subunit beta-2 (Rattus norvegicus) (UniProt P62483). The experiment in a line: inhibitors of rat Kvbeta2 reductase activity – biochemical, NADPH fluorescence, primary screen (AID 622;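 active = fluorescence slope higher than the sample average by over 3 SD, cut at about -0.22 in these data, passing the limit was not always enough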;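 also: slope of raw intensity against log time taken from 70 to 1610 s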). To be noted: recombinant KvBeta, 4-cyanobenzaldehyde reduction, at 10 µM, stronger effect = higher value.
Voltage-gated potassium channel subunit beta-2 (Rattus norvegicus), sequence (P62483 whole entry, looked up): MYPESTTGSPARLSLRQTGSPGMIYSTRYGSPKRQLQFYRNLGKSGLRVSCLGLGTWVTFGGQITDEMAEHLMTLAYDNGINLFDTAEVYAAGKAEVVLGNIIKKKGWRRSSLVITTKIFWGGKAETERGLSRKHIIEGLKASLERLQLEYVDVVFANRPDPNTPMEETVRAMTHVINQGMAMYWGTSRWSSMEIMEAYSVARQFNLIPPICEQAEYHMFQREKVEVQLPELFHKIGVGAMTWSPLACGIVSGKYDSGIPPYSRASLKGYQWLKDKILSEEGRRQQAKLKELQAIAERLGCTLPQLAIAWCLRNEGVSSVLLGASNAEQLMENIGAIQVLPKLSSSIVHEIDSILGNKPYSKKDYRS
For assay [6] the target is unchanged. The experiment in a line: enhancers of rat Kvbeta2 NADPH turnover – biochemical, NADPH fluorescence, primary screen (AID 623;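 active = NADPH fluorescence slope more negative than the mean of all samples by about 3 SD, 99.7% confidence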;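 also: fluorescence intensity change per second fitted from 20 to 320 s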). The settings on record: Recombinant KvBeta, NADPH fluorescence decrease slope, 10 min; at 10 µM; stronger effect = lower value.
The target in assay [7] is Alpha-2C adrenergic receptor (Homo sapiens) (UniProt P18825). Nature of the assay: compounds altering alpha2C-coupled GIRK flux – cell-based, HEK293 alpha2C/GIRK1/2, thallium flux, primary screen (AID 624;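 active = fluorescence slope after compound addition differing from the mean of all screened samples at 99.7% confidence, in either direction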;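 also: slope of fluorescence ratio to pre-addition baseline per second over 15 to 24 s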). The settings on record: thallium flux BTC fluorescence, at 10 µM, actives lie on both sides.
Alpha-2C adrenergic receptor (Homo sapiens), sequence (P18825 whole entry, looked up): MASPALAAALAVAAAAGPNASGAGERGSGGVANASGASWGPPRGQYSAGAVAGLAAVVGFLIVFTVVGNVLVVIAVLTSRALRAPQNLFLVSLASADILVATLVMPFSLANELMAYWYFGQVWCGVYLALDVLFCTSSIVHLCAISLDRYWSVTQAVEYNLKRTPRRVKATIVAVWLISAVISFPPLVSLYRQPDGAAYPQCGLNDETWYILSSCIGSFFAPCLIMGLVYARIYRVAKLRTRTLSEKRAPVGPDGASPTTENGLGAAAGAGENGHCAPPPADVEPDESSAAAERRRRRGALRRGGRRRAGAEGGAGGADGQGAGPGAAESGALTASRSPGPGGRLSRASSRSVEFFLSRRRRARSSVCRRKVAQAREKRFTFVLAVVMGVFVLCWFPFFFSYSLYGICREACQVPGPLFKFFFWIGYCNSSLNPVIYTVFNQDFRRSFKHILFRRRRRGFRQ
The nature of assay [8]: inhibitors of larval lipid processing in zebrafish, primary screen, whole organism, PED6 fluorescence, gall bladder and intestine (AID 686).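 Also: larvae 5 to 7 days old with five fish per well; signal comes from phospholipase A2 cleavage of quenched PED6 carried via bile; overnight exposure to compound and PED6 before scoring.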 The settings on record: Zebrafish larvae PED6 lipid processing, fluorescence scoring; screened at 20 µM (by protocol). The procedure, abridged:
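System: live zebrafish larvae aged 5-7 days, whole organism; measure: graded gall bladder and intestinal fluorescence inhibition per well; incubation: overnight exposure; reagent: ingested quenched lipid PED6 at 100 nM; signal: By-eye fluorescence microscopy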

The nature of assay [9]: loss of swimming-algae plug formation – whole organism, Chlamydomonas reinhardtii, WT vs cilia-less mutant, absorbance, 96-well, primary screen (AID 463189;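 active = inhibition at or above 50% relative to wild type and mutant plate controls; inactive = inhibition below 50%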;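 also: 0% = wild type cc124 cells in DMSO and 100% = ciliumless bld1 mutant cells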). To be noted: Chlamydomonas reinhardtii gravitaxis, OD600 absorbance, 2 days; at 10 µM; stronger effect = higher value.
[10] abbreviates: measured here: cell density z-score.
Where [11] appears, read: measured here: nuclear c-Myc green intensity z-score.
[12] abbreviates: measured here: nuclear pErk red intensity z-score, stronger effect = higher value.

Dual specificity protein phosphatase 6 (Homo sapiens), sequence (Q16828 whole entry, looked up): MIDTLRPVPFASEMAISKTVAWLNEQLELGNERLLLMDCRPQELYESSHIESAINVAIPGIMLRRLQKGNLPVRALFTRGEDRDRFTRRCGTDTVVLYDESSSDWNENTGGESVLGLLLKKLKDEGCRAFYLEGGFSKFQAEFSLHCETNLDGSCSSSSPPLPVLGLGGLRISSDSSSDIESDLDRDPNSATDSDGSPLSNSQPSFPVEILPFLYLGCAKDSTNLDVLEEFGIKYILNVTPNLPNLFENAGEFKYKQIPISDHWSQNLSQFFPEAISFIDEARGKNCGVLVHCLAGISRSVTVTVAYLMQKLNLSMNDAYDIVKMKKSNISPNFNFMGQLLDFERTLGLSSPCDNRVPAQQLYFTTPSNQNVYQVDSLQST

As for `CCCOC(=O)CSC1=C(C#N)C(c2ccccc2OCC)C(C#N)C(=O)N1` (centres undefined), the cell count in assay [1] was determined as 487. Also, the inhibition in assay [1] is -1.9% (inactive); in assay [2], -37.3% (inactive); in [4] it was 7.48% (inactive); in [9], -14.4% (inactive). This compound came in with a nuclei count in assay [2] of 101%. The z-score in assay [3] (setting [10]) is 0.769; in [3] (setting [11]) it was -0.531; in assay [3] (setting [12]), 1.5. For the same compound, in assay [5], the fluorescence slope is -0.499 (inactive). Also, the NADPH fluorescence slope in [6] was -0.000121 (inactive). Besides, the slope in assay [7] is 0.00584 (inactive). Further, the compound was called inactive in assay [8].
Consider `CN1CCc2c(sc3ncn4nc(-c5ccccc5O)nc4c23)C1`, for which, in assay [1], the cell count came to 519. The inhibition was -12.5% (inactive) in assay [1], -51.6% (inactive) in assay [2], 9.39% (inactive) in assay [4] and 87% (active) in assay [9]. The same compound gave a nuclei count in [2] of 125%. Besides, the z-score in [3] (setting [10]) was 0.947; in assay [3] (setting [11]) it was -1.25; in assay [3] (setting [12]), 0.576. Further, the fluorescence slope in assay [5] is -0.472 (inactive). In addition, the NADPH fluorescence slope in [6] is -0.000226 (inactive). The slope in [7] was 0.00542 (inactive). For the same compound, the outcome in assay [8] was inactive.
For `COc1nc(NS(=O)(=O)c2ccc(C)cc2)nc(C)c1Cl`, in assay [1], the cell count was found to be 718. In addition, the inhibition in assay [1] was 3.9% (inactive); in assay [2] it was -62.9% (inactive); in [4], 1.48% (inactive); in assay [9] it was -6.39% (inactive). In [2], this compound gave a nuclei count of 170%. In addition, the z-score in assay [3] (setting [10]) was -1.13; in assay [3] (setting [11]), 1.46; in [3] (setting [12]) it was -0.341. In addition, the fluorescence slope in [5] was -0.346 (inactive). Further, in assay [6], the NADPH fluorescence slope was -3.1e-05 (inactive). The slope in [7] was 0.00526 (inactive). Besides, in assay [8], the result was inactive.
Take `Cc1ccc(N(CN2C(=O)NC(C)(C)C2=O)CN2C(=O)NC(C)(C)C2=O)cc1`: the cell count in [1] was determined as 465. In addition, the inhibition in assay [1] was 5.9% (inactive); in assay [2] it was -355% (inactive); in assay [4], 2.71% (inactive); in [9], 5.64% (inactive). In [2], the nuclei count amounted to 156%. The z-score in assay [3] (setting [10]) was 0.539; in assay [3] (setting [11]), 0.101; in assay [3] (setting [12]), 0.322. Also, the fluorescence slope in assay [5] is -0.315 (inactive). For the same compound, in [6], the NADPH fluorescence slope is -9.5e-06 (inactive). Moreover, in assay [7], the slope is 0.00542 (inactive). Also, the outcome in assay [8] was inactive.
As for `CCOC(=O)c1ccc(N=CC2=C(O)CC(c3ccco3)CC2=O)cc1` (centres undefined), the cell count in [1] is 411. Besides, the inhibition was -17.7% (inactive) in assay [1], -249% (inactive) in assay [2], 16% (inactive) in assay [4] and 1.78% (inactive) in assay [9]. Further, the nuclei count in assay [2] was 188%. Moreover, the results for the z-score in assay [3] (setting [10]), in [3] (setting [11]) and in [3] (setting [12]) were 1.91, -1.05 and 0.242, respectively. For the same compound, in assay [5], the fluorescence slope was -0.351 (inactive). Besides, the NADPH fluorescence slope in [6] is -1.6e-05 (inactive). The slope in [7] is 0.00521 (inactive). For the same compound, in [8], the result was inactive.
As for `CS(=O)(=O)CCC(C(=O)n1nnc2ccccc21)N1C(=O)c2ccccc2C1=O` (centres undefined), the cell count in assay [1] is 342. Moreover, the inhibition was -6.4% (inactive) in assay [1], -46.5% (inactive) in assay [2], 3.42% (inactive) in assay [4] and 26% (inactive) in assay [9]. The nuclei count in [2] was 134%. Further, the z-score in assay [3] (setting [10]) is 0.823; in [3] (setting [11]), -0.696; in [3] (setting [12]), -1.53. Further, the fluorescence slope in assay [5] is -0.419 (inactive). Besides, the NADPH fluorescence slope in assay [6] is -5.5e-05 (inactive). The slope in [7] is 0.00572 (inactive). In addition, the compound was called inactive in assay [8].
For `Cc1sccc1C1C(C#N)=C(N)SC(N)=C1C#N`, the cell count in assay [1] was found to be 693. Moreover, the inhibition in assay [1] is -19.1% (inactive); in [2], -22.1% (inactive); in [4], 16% (inactive); in assay [9], -2.96% (inactive). In addition, in [2], the nuclei count was determined as 167%. Also, the z-score in assay [3] (setting [10]) was 0.12; in assay [3] (setting [11]) it was -0.636; in [3] (setting [12]), 1.06. Also, the fluorescence slope in assay [5] was -0.345 (inactive). Further, the NADPH fluorescence slope in assay [6] is -2.2e-05 (inactive). For the same compound, in assay [7], the slope was 0.00967 (inactive). For the same compound, in assay [8], the call was inactive.
On to `C=C(C)CSC1=C(C#N)C(c2ccsc2)CC(=O)N1` (centres undefined), for which the cell count in assay [1] is 486. Besides, the inhibition in [1] was -5% (inactive); in assay [2] it was 8.3% (inactive); in [4], -5.89% (inactive); in assay [9] it was 13% (inactive). In [2], this compound came in with a nuclei count of 121%. Moreover, the z-score in [3] (setting [10]) is -1; in assay [3] (setting [11]), -0.892; in assay [3] (setting [12]), 0.991. The fluorescence slope in assay [5] was -0.512 (inactive). The NADPH fluorescence slope in [6] is -6.2e-05 (inactive). Besides, the slope in assay [7] was 0.00453 (inactive). In assay [8], the compound was classed as inactive.
Turning to `CN1CCN(CC(=O)Nc2nc(-c3ccccc3)cs2)CC1`, in [1], the cell count came out at 667. For the same compound, the inhibition was -3.3% (inactive) in [1], -41.9% (inactive) in assay [2], 0.671% (inactive) in assay [4] and 8.3% (inactive) in assay [9]. The same compound registered a nuclei count in assay [2] of 149%. Further, the z-score is -1.89 in assay [3] (setting [10]), 1.19 in [3] (setting [11]) and 0.906 in assay [3] (setting [12]). Moreover, the fluorescence slope in [5] is -0.462 (inactive). Besides, in [6], the NADPH fluorescence slope was -0.000262 (inactive). Also, in assay [7], the slope was 0.0053 (inactive). In [8], the call was inactive.
`N#CC1=C2SCC(O)(c3ccccc3)N2C(=O)CC1c1ccccc1` (centres undefined): the cell count in assay [1] came to 487. In addition, the inhibition in assay [1] is 0.4% (inactive); in [2], -39.3% (inactive); in assay [4], -3.98% (inactive); in [9] it was 13.3% (inactive). The compound also showed a nuclei count in assay [2] of 98.1%. Further, the z-score was -0.384 in [3] (setting [10]), -0.62 in assay [3] (setting [11]) and 2.84 in assay [3] (setting [12]). In addition, the fluorescence slope in assay [5] was -0.459 (inactive). Besides, the NADPH fluorescence slope in assay [6] is -0.00022 (inactive). For the same compound, in assay [7], the slope was 0.00444 (inactive). Moreover, the compound was classed as inactive in assay [8].
Take `Cn1c(OCc2ccc3c(c2)OCO3)nc2c1c(=O)n(Cc1cccc(Cl)c1)c(=O)n2C`: the cell count in assay [1] came to 646. For the same compound, the inhibition is 5.7% (inactive) in [1], -35.9% (inactive) in [2], 9.61% (inactive) in assay [4] and 4.63% (inactive) in assay [9]. The compound further registered a nuclei count in assay [2] of 149%. Moreover, the values for the z-score in [3] (setting [10]), in assay [3] (setting [11]) and in [3] (setting [12]) were -0.768, 0.366 and 0.018, respectively. Moreover, the fluorescence slope in assay [5] is -0.484 (inactive). In addition, the NADPH fluorescence slope in assay [6] is -0.000102 (inactive). Further, the slope in assay [7] was 0.00957 (inactive). The compound was called inactive in assay [8].
As for `Nc1ncnc2nc(SCc3ccccc3)[nH]c12`, the cell count in assay [1] was determined as 352. Besides, the inhibition in assay [1] was 2.1% (inactive); in [2] it was -52.6% (inactive); in assay [4], -7.01% (inactive); in [9], 8.96% (inactive). This compound also showed a nuclei count in assay [2] of 152%. For the same compound, the z-score in assay [3] (setting [10]) is -0.893; in [3] (setting [11]), 1.92; in [3] (setting [12]), 0.814. In addition, the fluorescence slope in [5] was -0.432 (inactive). Further, in [6], the NADPH fluorescence slope is -0.00013 (inactive). Moreover, the slope in assay [7] was 0.00504 (inactive). For the same compound, in assay [8], the outcome was inactive.
On to `O=C1CCc2nc3ccccc3c(=O)n2N1`, for which, in assay [1], the cell count came out at 452. Moreover, the inhibition is -12.6% (inactive) in assay [1], 21.9% (inactive) in assay [2], 11.9% (inactive) in assay [4] and 23.6% (inactive) in assay [9]. The same compound returned a nuclei count in [2] of 104%. Also, the z-score in assay [3] (setting [10]) was -0.985; in assay [3] (setting [11]), 0.704; in assay [3] (setting [12]) it was -0.802. Further, the fluorescence slope in assay [5] was -0.488 (inactive). Further, the NADPH fluorescence slope in assay [6] was -4.1e-05 (inactive). Moreover, the slope in assay [7] was 0.00483 (inactive). Further, the result in [8] was inactive.

As usually defined, the inhibition is the drop in the measured response relative to a control, in per cent.

For the origin of these results see PubChem BioAssay.
